Drawing on ChEMBL document CHEMBL1255354, “Methicillin-resistant Staphylococcus saprophyticus isolates carrying staphylococcal cassette chromosome mec have emerged in urogenital tract infections” (2008), this text covers MIC, MIC50 and MIC90 for twelve molecules.

In assay [1] the test system is Staphylococcus saprophyticus. In words: Antibacterial activity against methicillin-resistant mecA-positive Staphylococcus saprophyticus isolate TSU18 isolated from genitourinary tracts of acute cystitis patient after 24 hrs at 35 degC by agar dilution method. The class given is functional. As to conditions: isolate TSU18, Urine. The essentials:
(§1)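 MICs by agar dilution per CLSI M7-A6 on Mueller-Hinton agar, plates incubated 35°C for 24 h. Isolates identified as S. saprophyticus by Gram stain, catalase, coagulase, DNase, egg yolk mannitol salt agar growth, novobiocin susceptibility and ID 32 API Staph; mecA detected by dot-blot hybridization.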
On the technique in general: In agar dilution the substance is mixed into plates at graded concentrations.

The test system of assay [2] is Staphylococcus saprophyticus. Briefly: Antibacterial activity against methicillin-resistant mecA-positive Staphylococcus saprophyticus isolate TSU33 after 24 hrs at 35 degC by agar dilution method. As to conditions: isolate TSU33, 24 h.
Assay [3] relates to Staphylococcus saprophyticus. In words: Antibacterial activity against methicillin-resistant mecA-positive Staphylococcus saprophyticus isolate TSU28 isolated from genitourinary tracts of acute cystitis patient after 24 hrs at 35 degC by agar dilution method. In kind it is functional. Particulars: isolate TSU28, Urine. The essentials:
as §1

The subject of assay [4] is Staphylococcus saprophyticus. In words: Antibacterial activity against methicillin-resistant mecA-positive Staphylococcus saprophyticus isolate TSU57 isolated from genitourinary tracts of acute cystitis patient after 24 hrs at 35 degC by agar dilution method. In kind it is functional. Particulars: isolate TSU57, Urine. The essentials: as §1
The test system of assay [5] is Staphylococcus saprophyticus. In words: Antibacterial activity against methicillin-resistant mecA-positive Staphylococcus saprophyticus isolate TSU90 isolated from genitourinary tracts of acute cystitis patient after 24 hrs at 35 degC by agar dilution method. In kind it is functional. As to conditions: isolate TSU90, Urine. The gist of the method:
as §1

For assay [6], the system named is Staphylococcus saprophyticus. In words: Antibacterial activity against methicillin-resistant mecA-positive Staphylococcus saprophyticus isolate TSU69 isolated from genitourinary tracts of acute cystitis patient after 24 hrs at 35 degC by agar dilution method. In kind it is functional. As to conditions: isolate TSU69, Urine. The essentials:
as §1

Assay [7] has as its system Staphylococcus saprophyticus. In words: Antibacterial activity against methicillin-resistant mecA-positive Staphylococcus saprophyticus isolate TSU47 isolated from genitourinary tracts of acute cystitis patient after 24 hrs at 35 degC by agar dilution method. The class given is functional. Particulars: isolate TSU47, Urine. The gist of the method:
as §1

Assay [8] deals with Staphylococcus saprophyticus. Briefly: Antibacterial activity against methicillin-resistant mecA-positive Staphylococcus saprophyticus isolates isolated from genitourinary tracts of acute cystitis patient after 24 hrs at 35 degC by agar dilution method. The class given is functional. Particulars: Urine. The essentials:
as §1

The test system of assay [9] is Staphylococcus saprophyticus. Briefly: Antibacterial activity against methicillin-resistant mecA-positive Staphylococcus saprophyticus isolate TSU67 isolated from genitourinary tracts of acute cystitis patient after 24 hrs at 35 degC by agar dilution method. In kind it is functional. As to conditions: isolate TSU67, Urine. The essentials: as §1

Converted amounts (≈) assume the structure as drawn.

Consider `NCC[C@H](O)C(=O)N[C@@H]1C[C@H](N)[C@@H](O[C@H]2O[C@H](CN)CC[C@H]2N)[C@H](O)[C@H]1O[C@H]1O[C@H](CO)[C@@H](O)[C@H](N)[C@H]1O` [ARBEKACIN], for which the MIC in assay [1], in assay [2], in assay [3], in assay [4], in assay [5] and in [6] was at most 0.06 µg/mL each time. The MIC in assay [7] and in assay [9] was at most 0.06 µg/mL throughout. Also, in assay [8], the MIC50 (in general, the lowest concentration that inhibits either 50% of growth or 50% of the strains tested, depending on the study) was at most 0.06 µg/mL. Moreover, in assay [8], the MIC90 (usually the lowest concentration that inhibits either 90% of growth or 90% of the strains tested, depending on the study) was at most 0.06 µg/mL.
With `Cc1nnc(SCC2=C(C(=O)O)N3C(=O)[C@@H](NC(=O)Cn4cnnn4)[C@H]3SC2)s1` [CEFAZOLIN], the MIC (in general, the smallest concentration in the dilution series that meets the test's criterion for growth inhibition) in assay [1] turned out to be 16 µg/mL (≈ 35.2 µM); in [2] it was 1 µg/mL (≈ 2.2 µM); in assay [3], 32 µg/mL (≈ 70.4 µM); in [4], 16 µg/mL (≈ 35.2 µM); in assay [5], 64 µg/mL (≈ 141 µM); in assay [6], 128 µg/mL (≈ 282 µM). In addition, the MIC in [7] came to 4 µg/mL (≈ 8.8 µM); in [9] it was 128 µg/mL (≈ 282 µM). For the same molecule, in [8], the MIC50 worked out at 1 µg/mL (≈ 2.2 µM). The same molecule returned an MIC90 in [8] of 2 µg/mL (≈ 4.4 µM).
Regarding `CC1COc2c(N3CCN(C)CC3)c(F)cc3c(=O)c(C(=O)O)cn1c23` (stereo unspecified) [OFLOXACIN], the MIC in assay [6] and in [9] was 1 µg/mL (≈ 2.77 µM) in each case. For the same molecule, the MIC90 in [8] was found to be 1 µg/mL (≈ 2.77 µM).
Turning to `CC[C@H]1OC(=O)[C@H](C)[C@@H](O[C@H]2C[C@@](C)(OC)[C@@H](O)[C@H](C)O2)[C@H](C)[C@@H](O[C@@H]2O[C@H](C)C[C@H](N(C)C)[C@H]2O)[C@](C)(OC)C[C@@H](C)C(=O)[C@H](C)[C@@H](O)[C@]1(C)O` [CLARITHROMYCIN], the MIC came out at 16 µg/mL (≈ 21.4 µM) in assay [1]; 16 µg/mL (≈ 21.4 µM) in assay [2]; 32 µg/mL (≈ 42.8 µM) in assay [3]; 16 µg/mL (≈ 21.4 µM) in assay [4]; 16 µg/mL (≈ 21.4 µM) in [5]; 0.125 µg/mL (≈ 0.167 µM) in assay [6]. The MIC in assay [7] is 16 µg/mL (≈ 21.4 µM); in assay [9] it was 0.125 µg/mL (≈ 0.167 µM). Besides, the MIC50 in assay [8] was at most 0.06 µg/mL. The same molecule displayed an MIC90 in assay [8] of 1 µg/mL (≈ 1.34 µM).
Consider `CN[C@H](CC(C)C)C(=O)N[C@H]1C(=O)N[C@@H](CC(N)=O)C(=O)N[C@H]2C(=O)N[C@H]3C(=O)N[C@H](C(=O)N[C@H](C(=O)O)c4cc(O)cc(O)c4-c4cc3ccc4O)[C@H](O)c3ccc(c(Cl)c3)Oc3cc2cc(c3O[C@@H]2O[C@H](CO)[C@@H](O)[C@H](O)[C@H]2O[C@H]2C[C@](C)(N)[C@H](O)[C@H](C)O2)Oc2ccc(cc2Cl)[C@H]1O` [VANCOMYCIN], for which the MIC in assay [1] was 0.5 µg/mL (≈ 0.345 µM); in assay [2], 0.5 µg/mL (≈ 0.345 µM); in assay [3], 1 µg/mL (≈ 0.69 µM); in assay [4], 0.5 µg/mL (≈ 0.345 µM); in assay [5], 1 µg/mL (≈ 0.69 µM); in [6], 1 µg/mL (≈ 0.69 µM). Further, the MIC in assay [7] and in assay [9] was 1 µg/mL (≈ 0.69 µM) throughout. This molecule also showed an MIC50 in [8] of 0.5 µg/mL (≈ 0.345 µM). In assay [8], this molecule returned an MIC90 of 1 µg/mL (≈ 0.69 µM).
As to `C[C@@H](O)[C@H]1C(=O)N2C(C(=O)O)=C(SCCNC=N)C[C@H]12` [IMIPENEM ANHYDROUS], the minimal inhibitory concentration (MIC) in assay [1] is at most 0.06 µg/mL; in [2], at most 0.06 µg/mL; in assay [3], 0.125 µg/mL (≈ 0.418 µM); in assay [4], 0.125 µg/mL (≈ 0.418 µM); in assay [5], 0.125 µg/mL (≈ 0.418 µM); in assay [6], 0.125 µg/mL (≈ 0.418 µM). The MIC in [7] and in [9] was 0.125 µg/mL (≈ 0.418 µM) each time. The molecule further came in with an MIC50 in [8] of at most 0.06 µg/mL. In [8], this molecule returned an MIC90 of at most 0.06 µg/mL.
With `NC[C@H]1O[C@H](O[C@H]2[C@H](O)[C@@H](O[C@H]3O[C@H](CO)[C@@H](O)[C@H](N)[C@H]3O)[C@H](N)C[C@@H]2N)[C@H](O)[C@@H](O)[C@@H]1O` [KANAMYCIN], the minimum inhibitory concentration (MIC) came out at 0.25 µg/mL (≈ 0.516 µM) in assay [1]; 0.25 µg/mL (≈ 0.516 µM) in [2]; 0.25 µg/mL (≈ 0.516 µM) in assay [3]; 0.25 µg/mL (≈ 0.516 µM) in assay [4]; 0.5 µg/mL (≈ 1.03 µM) in assay [5]; 0.5 µg/mL (≈ 1.03 µM) in assay [6]. The MIC in assay [7] and in assay [9] was 0.25 µg/mL (≈ 0.516 µM) each time. This molecule also registered an MIC50 in assay [8] of 0.25 µg/mL (≈ 0.516 µM). This molecule showed an MIC90 in assay [8] of 0.5 µg/mL (≈ 1.03 µM).
As to `C[C@@H]1O[C@@H]1P(=O)(O)O` [FOSFOMYCIN], the minimal inhibitory concentration (MIC) in assay [1] is 64 µg/mL (≈ 464 µM); in [2], 128 µg/mL (≈ 927 µM); in assay [3], at least 512 µg/mL; in assay [4], 128 µg/mL (≈ 927 µM); in assay [5] it was at least 512 µg/mL; in [6] it was at least 512 µg/mL. Besides, the minimal inhibitory concentration (MIC) in assay [7] was determined as 128 µg/mL (≈ 927 µM); in [9], 256 µg/mL (≈ 1850 µM). This molecule also yielded an MIC50 in assay [8] of 128 µg/mL (≈ 927 µM). Moreover, the MIC90 in [8] is at least 512 µg/mL.
In assay [7], `CC1(C)S[C@@H]2[C@H](NC(=O)[C@H](N)c3ccccc3)C(=O)N2[C@H]1C(=O)O` [AMPICILLIN] gave an MIC of 4 µg/mL (≈ 11.4 µM). In [8], this molecule showed an MIC50 of 0.25 µg/mL (≈ 0.715 µM) and an MIC90 of 1 µg/mL (≈ 2.86 µM).
As for `CC[C@H]1OC(=O)[C@H](C)[C@@H](O[C@H]2C[C@@](C)(OC)[C@@H](O)[C@H](C)O2)[C@H](C)[C@@H](O[C@@H]2O[C@H](C)C[C@H](N(C)C)[C@H]2O)[C@](C)(O)C[C@@H](C)C(=O)[C@H](C)[C@@H](O)[C@]1(C)O` [ERYTHROMYCIN], the MIC in [1] was found to be 64 µg/mL (≈ 87.2 µM); in assay [2] it was 64 µg/mL (≈ 87.2 µM); in assay [3], 128 µg/mL (≈ 174 µM); in assay [4] it was 64 µg/mL (≈ 87.2 µM); in assay [5], 64 µg/mL (≈ 87.2 µM); in [6] it was 0.25 µg/mL (≈ 0.341 µM). In addition, the MIC in assay [7] stood at 64 µg/mL (≈ 87.2 µM); in assay [9] it was 0.25 µg/mL (≈ 0.341 µM). Besides, the MIC50 in assay [8] was 0.125 µg/mL (≈ 0.17 µM). For the same molecule, the MIC90 in [8] was 2 µg/mL (≈ 2.73 µM).
In the case of `Cc1onc(-c2ccccc2)c1C(=O)N[C@@H]1C(=O)N2[C@@H]1SC(C)(C)[C@@H]2C(=O)O` [OXACILLIN], the MIC in assay [1] was 128 µg/mL (≈ 319 µM); in [2], 128 µg/mL (≈ 319 µM); in assay [3], 256 µg/mL (≈ 638 µM); in assay [4], 128 µg/mL (≈ 319 µM); in [5], 128 µg/mL (≈ 319 µM); in [6], 128 µg/mL (≈ 319 µM). For the same molecule, the MIC in assay [7] is 64 µg/mL (≈ 159 µM); in [9], 256 µg/mL (≈ 638 µM). In assay [8], this molecule gave an MIC50 of 0.5 µg/mL (≈ 1.25 µM). In addition, the MIC90 in [8] was 1 µg/mL (≈ 2.49 µM).
For the molecule `CO[C@@]1(NC(=O)Cc2cccs2)C(=O)N2C(C(=O)O)=C(COC(N)=O)CS[C@@H]21` [CEFOXITIN], the MIC in [1] was 16 µg/mL (≈ 37.4 µM); in assay [2], 8 µg/mL (≈ 18.7 µM); in [3] it was 16 µg/mL (≈ 37.4 µM); in assay [4], 16 µg/mL (≈ 37.4 µM); in [5] it was 16 µg/mL (≈ 37.4 µM); in assay [6] it was 32 µg/mL (≈ 74.9 µM). For the same molecule, the MIC was 8 µg/mL (≈ 18.7 µM) in [7] and 32 µg/mL (≈ 74.9 µM) in assay [9]. In assay [8], this molecule gave an MIC50 of 2 µg/mL (≈ 4.68 µM). Further, the MIC90 in assay [8] is 2 µg/mL (≈ 4.68 µM).
